Measurements: ChEMBL document CHEMBL1135816, “6-Aryl-1,4-dihydro-benzo[d][1,3]oxazin- 2-ones: a novel class of potent, selective, and orally active nonsteroidal progesterone receptor antagonists” (J Med Chem, 2002)

How the values were obtained:
Androgen receptor = biological target: T1, Androgen receptor (Homo sapiens, UniProt P10275); assay: Antagonist activity against the Androgen Receptor (AR)
T1 sequence (P10275 whole entry): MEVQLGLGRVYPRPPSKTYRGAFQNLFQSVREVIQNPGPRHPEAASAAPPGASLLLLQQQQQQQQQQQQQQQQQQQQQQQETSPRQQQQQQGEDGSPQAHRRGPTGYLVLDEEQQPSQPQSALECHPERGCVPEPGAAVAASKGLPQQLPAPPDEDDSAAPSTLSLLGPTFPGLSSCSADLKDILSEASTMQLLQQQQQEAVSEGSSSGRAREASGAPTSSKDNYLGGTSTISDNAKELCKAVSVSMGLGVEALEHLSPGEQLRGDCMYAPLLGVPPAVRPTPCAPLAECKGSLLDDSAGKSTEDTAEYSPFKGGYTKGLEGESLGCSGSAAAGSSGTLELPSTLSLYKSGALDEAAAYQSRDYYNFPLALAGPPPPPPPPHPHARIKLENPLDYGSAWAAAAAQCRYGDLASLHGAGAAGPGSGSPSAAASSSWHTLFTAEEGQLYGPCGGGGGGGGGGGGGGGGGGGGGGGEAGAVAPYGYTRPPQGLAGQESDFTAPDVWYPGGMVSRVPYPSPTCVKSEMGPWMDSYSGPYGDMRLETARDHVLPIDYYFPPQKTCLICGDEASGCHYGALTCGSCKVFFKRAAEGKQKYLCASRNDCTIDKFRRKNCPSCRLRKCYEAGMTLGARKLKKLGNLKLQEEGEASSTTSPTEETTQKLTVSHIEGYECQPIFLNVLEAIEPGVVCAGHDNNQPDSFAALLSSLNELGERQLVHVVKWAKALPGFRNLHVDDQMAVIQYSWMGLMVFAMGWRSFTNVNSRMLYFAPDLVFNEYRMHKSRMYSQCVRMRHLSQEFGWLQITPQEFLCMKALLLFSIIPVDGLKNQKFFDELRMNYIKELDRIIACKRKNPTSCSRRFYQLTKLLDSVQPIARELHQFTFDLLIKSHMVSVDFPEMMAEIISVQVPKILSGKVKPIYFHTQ

Progesterone receptor [1] = biological target: T2, Progesterone receptor (Homo sapiens, UniProt P06401); assay: Antagonist activity against the Progesterone Receptor (PR); assay type: functional
T2 sequence (P06401 whole entry): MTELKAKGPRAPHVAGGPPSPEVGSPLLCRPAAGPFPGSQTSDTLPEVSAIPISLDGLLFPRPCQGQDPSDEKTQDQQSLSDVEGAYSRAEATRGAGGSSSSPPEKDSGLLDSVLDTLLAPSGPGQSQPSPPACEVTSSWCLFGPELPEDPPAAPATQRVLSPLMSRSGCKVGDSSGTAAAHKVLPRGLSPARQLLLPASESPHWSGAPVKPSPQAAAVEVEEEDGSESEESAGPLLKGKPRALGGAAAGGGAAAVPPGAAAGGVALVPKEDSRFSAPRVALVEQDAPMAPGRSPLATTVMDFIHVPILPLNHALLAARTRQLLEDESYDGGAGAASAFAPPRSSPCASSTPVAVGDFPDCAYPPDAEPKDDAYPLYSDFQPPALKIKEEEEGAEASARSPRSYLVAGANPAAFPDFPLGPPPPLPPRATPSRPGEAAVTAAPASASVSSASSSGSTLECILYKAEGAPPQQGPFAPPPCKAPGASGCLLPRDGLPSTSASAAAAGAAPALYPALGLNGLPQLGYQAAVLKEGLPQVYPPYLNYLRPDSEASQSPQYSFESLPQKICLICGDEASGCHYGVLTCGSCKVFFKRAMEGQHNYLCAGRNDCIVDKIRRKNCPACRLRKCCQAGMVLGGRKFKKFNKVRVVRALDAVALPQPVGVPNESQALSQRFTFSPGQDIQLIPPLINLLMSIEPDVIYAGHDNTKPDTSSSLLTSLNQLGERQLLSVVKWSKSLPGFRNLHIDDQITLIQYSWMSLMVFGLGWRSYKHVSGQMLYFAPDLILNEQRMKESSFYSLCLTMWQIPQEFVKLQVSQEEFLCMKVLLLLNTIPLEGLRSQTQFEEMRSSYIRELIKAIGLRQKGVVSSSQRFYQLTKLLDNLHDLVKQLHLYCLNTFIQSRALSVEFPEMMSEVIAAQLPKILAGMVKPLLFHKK
Procedure, shortened: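 Antagonism run in CV-1 cells co-transfected with hPR and PRE-luciferase plasmids, with luciferase read-out; IC50 taken as the mean of at least duplicate determinations.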

Glucocorticoid receptor = biological target: T3, Glucocorticoid receptor (Homo sapiens, UniProt P04150); assay: Antagonist activity against the Glucocorticoid Receptor (GR); assay type: functional
T3 sequence (P04150 whole entry): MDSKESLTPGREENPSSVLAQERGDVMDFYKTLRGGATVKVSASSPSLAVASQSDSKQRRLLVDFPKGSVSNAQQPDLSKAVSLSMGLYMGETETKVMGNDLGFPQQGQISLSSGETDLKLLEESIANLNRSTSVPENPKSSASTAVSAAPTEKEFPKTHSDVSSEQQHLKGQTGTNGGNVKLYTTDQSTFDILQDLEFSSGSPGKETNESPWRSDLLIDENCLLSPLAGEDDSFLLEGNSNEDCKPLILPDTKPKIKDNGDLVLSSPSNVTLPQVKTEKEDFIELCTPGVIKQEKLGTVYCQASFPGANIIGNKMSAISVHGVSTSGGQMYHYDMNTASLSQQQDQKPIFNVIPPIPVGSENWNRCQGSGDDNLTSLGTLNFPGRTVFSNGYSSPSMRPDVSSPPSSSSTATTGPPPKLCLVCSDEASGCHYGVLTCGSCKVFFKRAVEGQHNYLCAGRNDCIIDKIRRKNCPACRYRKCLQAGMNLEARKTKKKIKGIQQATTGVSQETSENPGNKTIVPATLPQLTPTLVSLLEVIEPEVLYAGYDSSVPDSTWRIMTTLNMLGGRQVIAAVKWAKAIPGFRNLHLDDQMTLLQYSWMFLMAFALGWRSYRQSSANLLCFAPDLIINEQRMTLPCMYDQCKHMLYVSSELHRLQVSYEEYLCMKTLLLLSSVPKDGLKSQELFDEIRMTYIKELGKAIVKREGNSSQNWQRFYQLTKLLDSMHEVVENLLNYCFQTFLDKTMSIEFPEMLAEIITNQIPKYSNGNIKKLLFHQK

Estrogen receptor = Estrogen receptor (Homo sapiens, UniProt Q92731+P03372); assay: Antagonist activity against the Estrogen Receptor (ER); assay type: functional
Progesterone receptor [2] = biological target: T2, Progesterone receptor; assay: Agonist activity against progesterone receptor (PR) in an alkaline phosphatase assay in the T47D human breast carcinoma cell line; assay type: functional, cell-based
Procedure, shortened: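 T47D human breast carcinoma cells scored for PR agonism via alkaline phosphatase read-out; EC50 taken as the mean of at least duplicate determinations.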

Compound	IC50 (Androgen receptor) [µM]	IC50 (Progesterone receptor [1]) [µM]	IC50 (Glucocorticoid receptor) [µM]	IC50 (Estrogen receptor) [µM]	EC50 (Progesterone receptor [2]) [µM]
CC1(C)OC(=O)Nc2ccc(-c3coc(C#N)c3)cc21	0.129	0.0402	> 10		
CC1(C)OC(=O)Nc2ccc(-c3cc(F)cc(C#N)c3)cc21	1.29	0.0159	1.76	> 10	0.09
CC1(C)OC(=O)Nc2ccc(-c3ccc(F)c(Cl)c3)cc21	0.207		2.58	> 10	
CC1(C)OC(=O)Nc2ccc(-c3csc(C#N)c3)cc21	0.28	0.0067	1.86		0.0611
